This is an account of results in ChEMBL document CHEMBL1152557, “Solution-phase parallel synthesis of substituted chalcones and their antiparasitary activity against Giardia lamblia” (Bioorg Med Chem, 2009).

Converted amounts (≈) assume the structure as drawn. The source made the active and inactive calls. The rule behind the calls is not given here.

What all share (type): functional, organism-based
Test [1] deals with Enterococcus faecalis. The experiment in a line: Antimicrobial activity against Enterococcus faecalis ATCC 29212 up to 100 ug/mL by broth microdilution assay.
For test [2], the system named is Escherichia coli. The experiment in a line: Antimicrobial activity against Escherichia coli ATCC 25922 up to 100 ug/mL by broth microdilution assay.
The test system of test [3] is Staphylococcus aureus. The experiment in a line: Antimicrobial activity against Staphylococcus aureus ATCC 29213 up to 100 ug/mL by broth microdilution assay.
Test [4] has as its system Giardia intestinalis. In words: Antigiardial activity against Giardia lamblia WB (ATCC 30957) trophozoites after 24 hrs by trypan blue assay. The note with it: Giardia duodenalis; for LC50: read-out: LD50 (the source's name). The procedure, abridged: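 Mid-log trophozoites, ice-chilled 20 min and counted by hemocytometer, 1.5 × 10⁵ cells per well in 1.5 mL final volume, incubated 24 h at 37 °C with compounds (DMSO stock diluted in medium, DMSO ≤5% v/v) at 100 µg/mL, then 1–100 µg/mL for selected ones. Metronidazole 1–5 µg/mL and DMSO controls. Plates ice-chilled 20 min, cells resuspended, counted. Mortality by trypan blue staining and absence of motility. IC50 and LD50 by probit analysis.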

Test [5] relates to Pseudomonas aeruginosa. The experiment in a line: Antimicrobial activity against Pseudomonas aeruginosa ATCC 27853 up to 100 ug/mL by broth microdilution assay.
In test [6] the test system is Giardia intestinalis. In words: Antigiardial activity against Giardia lamblia WB (ATCC 30957) trophozoites assessed as mild activity after 24 hrs by trypan blue assay. The note with it: Giardia duodenalis. The method, boiled down:
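Mid-log trophozoites chilled on ice 20 min, resuspended and counted by hemocytometer; 1.5 × 10⁵ cells per well, final volume 1.5 mL, incubated 24 h at 37 °C with compound (DMSO stock diluted in medium, DMSO ≤5% v/v) at 100 µg/mL. Plates re-chilled on ice 20 min before counting. Mortality from trypan blue staining plus loss of motility. Controls: metronidazole 1–5 µg/mL, DMSO vehicle.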

Regarding `COc1ccc(C(=O)/C=C/c2ccccc2F)cc1`, the result in test [1], in test [2], in test [3] and in test [5] was inactive. In test [4], this molecule registered a concentration for half-maximal inhibition (IC50) of 12.7 µg/mL (≈ 49.6 µM). Moreover, the LC50 in test [4] was 1.99 µg/mL (≈ 7.77 µM).

Take `Cc1ncc([N+](=O)[O-])n1CCO` [METRONIDAZOLE]: in test [4], half-maximal inhibition (IC50) was put at 2.88 µg/mL (≈ 16.8 µM) and the LC50 was 1.63 µg/mL (≈ 9.52 µM).

Consider `COc1ccc(/C=C/C(=O)c2ccccc2)cc1`, for which the result in test [1], in test [2], in test [3] and in test [5] was inactive. Further, the result in test [6] was Active.

For `Cc1ccc(/C=C/C(=O)c2ccc(F)cc2)cc1`, the result in test [1], in test [2], in test [3] and in test [5] was inactive. The molecule further showed an IC50 in test [4] of 15.3 µg/mL (≈ 63.7 µM). For the same molecule, the LC50 in test [4] was determined as 9.67 µg/mL (≈ 40.2 µM).

Consider `COc1ccc(C(=O)/C=C/c2ccc(Cl)cc2)cc1`, for which the result in test [1], in test [2], in test [3] and in test [5] was inactive. In test [4], this molecule displayed a half-inhibitory concentration (IC50) of 15 µg/mL (≈ 55.1 µM). In test [4], the LC50 was 7.52 µg/mL (≈ 27.6 µM).

As for `COc1ccc(/C=C/C(=O)c2ccc(OC)cc2)cc1`, the result in test [1], in test [2], in test [3] and in test [5] was inactive. In addition, the result in test [6] was Active.

Turning to `COc1ccc(/C=C/C(=O)c2ccc(Cl)cc2)cc1`, the result in test [1], in test [2], in test [3] and in test [5] was inactive. For the same molecule, in test [6], the result was Active.

For `COc1ccc(C(=O)/C=C/c2ccc(OC)cc2OC)cc1`, the result in test [1], in test [2], in test [3] and in test [5] was inactive. For the same molecule, the outcome in test [6] was Active.

Take `COc1ccc(C(=O)/C=C/c2ccccc2)cc1`: the result in test [1], in test [2], in test [3] and in test [5] was inactive. Moreover, the result in test [6] was Active.

As to `Cc1ccc(/C=C/C(=O)c2ccccc2)cc1`, the result in test [1], in test [2], in test [3] and in test [5] was inactive. In test [6], the outcome was Active.
